Measurements: ChEMBL document CHEMBL4033796, “4-Amino-7,8-dihydro-1,6-naphthyridin-5(6 H)-ones as Inhaled Phosphodiesterase Type 4 (PDE4) Inhibitors: Structural Biology and Structure-Activity Relationships” (J Med Chem, 2018)

Experiments:
[1] = biological target: 3',5'-cyclic-AMP phosphodiesterase 4B (Homo sapiens, UniProt Q07343); assay: Inhibition of recombinant human PDE4B1 using [3H]-cAMP as substrate […] measured after 60 mins by scintillation proximity assay
How it was run: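 Compounds ranged from 10 μM to 10 pM. The reaction was started with PDE4 enzyme and run 60 min at room temperature with agitation (about 10−20% conversion), then stopped with SPA beads. [3H]-AMP was counted by scintillation.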

[2] = Inhibition of PDE4 in human whole blood PBMC assessed as reduction in LPS-induced TNFalpha production after 24 hrs by ELISA
How it was run: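 Heparinized whole blood from healthy donors was preincubated with LPS (1 μg/mL final) at 37 °C for 10 min. It was then added to compounds in DMSO and incubated 24 h at 37 °C with agitation, then centrifuged. Serum TNF-α was measured by sandwich ELISA with TMB read-out at 450 nm. Experiments were done 2−3 times and duplicates were averaged.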

[3] = Apparent permeability of the compound by PAMPA assay; type: physicochemical

3',5'-cyclic-AMP phosphodiesterase 4B, sequence (Q07343 whole entry): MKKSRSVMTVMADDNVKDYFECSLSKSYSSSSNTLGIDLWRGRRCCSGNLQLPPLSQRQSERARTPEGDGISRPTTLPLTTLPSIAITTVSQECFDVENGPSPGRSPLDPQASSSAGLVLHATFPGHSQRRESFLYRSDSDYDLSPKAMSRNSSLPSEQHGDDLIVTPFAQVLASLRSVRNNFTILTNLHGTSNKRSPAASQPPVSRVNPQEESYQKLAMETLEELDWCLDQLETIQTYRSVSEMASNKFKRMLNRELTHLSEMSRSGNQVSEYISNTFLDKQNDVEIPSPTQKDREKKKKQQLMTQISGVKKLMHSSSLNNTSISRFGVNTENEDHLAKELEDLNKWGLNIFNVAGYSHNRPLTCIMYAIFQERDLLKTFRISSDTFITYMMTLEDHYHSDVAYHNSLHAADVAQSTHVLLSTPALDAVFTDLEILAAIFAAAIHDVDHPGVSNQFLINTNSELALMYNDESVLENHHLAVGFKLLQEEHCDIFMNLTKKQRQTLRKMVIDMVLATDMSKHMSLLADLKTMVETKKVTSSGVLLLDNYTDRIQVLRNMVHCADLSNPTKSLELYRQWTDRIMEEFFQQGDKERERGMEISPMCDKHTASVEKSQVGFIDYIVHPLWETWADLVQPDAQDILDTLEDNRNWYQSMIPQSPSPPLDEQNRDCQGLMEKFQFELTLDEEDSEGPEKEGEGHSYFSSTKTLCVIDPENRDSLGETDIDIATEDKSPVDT

IC50 [1] | IC50 [2] | Papp [3] | Structure (SMILES)
12 nM |  |  | O=C1NCCc2nc(-c3ccccc3)cc(Nc3ccc(CCO)cc3)c21
12 nM |  |  | O=C1NCCc2nc(-c3ccccc3)cc(NCCc3ccncc3)c21
0.23 nM | 2.8 nM |  | COc1cccc(Nc2cc(-c3cccc(-c4cccc(C(=O)NCCN(C)C)c4)c3)nc3c2C(=O)NCC3)c1
7.2 nM | 1.2 nM |  | CCOC(=O)c1ccc(-c2cccc(-c3cc(Nc4cccc(OC)c4)c4c(n3)CCNC4=O)c2)cc1
8.4 nM |  |  | COc1cccc(Nc2cc(-c3cccc(OC)c3)nc3c2C(=O)NCC3)c1
0.35 nM | 5.7 nM | 3.5 ×10⁻⁶ cm/s | COc1cccc(Nc2cc(-c3cccc(-c4ccc(C(=O)O)cc4)c3)nc3c2C(=O)NCC3)c1
2400 nM |  |  | Nc1cc(-c2ccccc2)nc2c1C(=O)NCC2
12 nM |  |  | NC(=O)c1cccc(Nc2cc(-c3ccccc3)nc3c2C(=O)NCC3)c1
120 nM | 270 nM |  | COc1cccc(Nc2cc(-c3ccccc3)nc3c2C(=O)NC(C)C3)c1 (stereo unspecified)
8.2 nM |  |  | COc1cccc(Nc2cc(-c3cccc(Br)c3)nc3c2C(=O)NCC3)c1
5.6 nM | 4.2 nM |  | COC(=O)c1ccc(O)c(-c2cccc(-c3cc(Nc4cccc(OC)c4)c4c(n3)CCNC4=O)c2)c1
25 nM |  |  | O=C1NCCc2nc(-c3ccccc3)cc(NCc3ccncc3)c21
1.2 nM | 0.66 nM |  | CCOC(=O)c1ccc(-c2cccc(-c3cc(Nc4cccc5ncccc45)c4c(n3)CCNC4=O)c2)cc1
13 nM |  |  | COc1cccc(Nc2cc(-c3cccc(OC)c3)nc3c2/C(=N/C#N)NCC3)c1
0.89 nM | 0.5 nM |  | O=C1NCCc2nc(-c3cccc(-c4cccc(O)c4)c3)cc(Nc3cccc4ncccc34)c21
0.32 nM | 1.1 nM |  | O=C(NC1CC1)c1cccc(-c2cccc(-c3cc(Nc4cncc5ccccc45)c4c(n3)CCNC4=O)c2)c1
2.1 nM | 0.43 nM |  | COc1cccc(Nc2cc(-c3cccc(-c4cccc(C(=O)NC5CC5)c4)c3)nc3c2C(=O)NCC3)c1
0.28 nM | 2.3 nM |  | COc1cccc(Nc2cc(-c3cccc(-c4cccc(C(N)=O)c4)c3)nc3c2C(=O)NCC3)c1
42 nM |  |  | Cc1ccncc1Nc1cc(-c2ccccc2)nc2c1C(=O)NCC2
1.8 nM | 4.2 nM |  | COc1cccc(Nc2cc(-c3cccc(-c4cccc(O)c4)c3)nc3c2C(=O)NCC3)c1
0.43 nM | 0.47 nM |  | O=C1NCCc2nc(-c3ccccc3)cc(Nc3cccc4c3ccc[n+]4[O-])c21
240 nM |  |  | COc1cccc(Nc2cc(-c3ccccc3)ncc2C(N)=O)c1
0.75 nM | 1.5 nM |  | O=C1NCCc2nc(-c3ccc(F)c(F)c3)cc(Nc3cccc4ncccc34)c21
32 nM |  |  | COc1cccc(Nc2cc(-c3ccccc3OC)nc3c2C(=O)NCC3)c1
5.6 nM | 3 nM |  | O=C1NCCc2nc(-c3ccccc3)cc(Nc3n[nH]c4ncccc34)c21
1.6 nM | 5.4 nM | 2 ×10⁻⁶ cm/s | COc1cccc(Nc2cc(-c3ccccc3)nc3c2C(=O)NCC3)c1
14 nM |  |  | O=C1NCCc2nc(-c3ccccc3)cc(Nc3cccc4cnccc34)c21
8.7 nM | 0.49 nM |  | O=C1NCCc2nc(-c3ccccc3)cc(Nc3ccc(C[C@@H](O)CO)cc3)c21
